Assay results reported in ChEMBL document CHEMBL3352185, “Design, synthesis, and antibacterial properties of dual-ligand inhibitors of acetyl-CoA carboxylase” (2014).
≈ marks a conversion by molar mass, not a printed value. Calls of active or inactive are those of the source. The calls are words filed in the database; no cut-off is given here.

How the values were obtained:
[1] = system: Escherichia coli; test: Ratio of MPC for Escherichia coli D21 tolC deletion mutant to MIC for Escherichia coli D21 tolC deletion mutant; type: functional
Method in brief: (§1)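 Single-step selection on MHII agar: compound added to molten agar cooled to 55 °C, at 2-fold increasing concentrations. Overnight MHII broth culture of E. coli tolC concentrated by centrifugation; 4 × 10^9 CFU plated per plate, CFU counted by serial dilution. Plates monitored for resistant colonies. MPC is the lowest consecutive concentration fully suppressing resistant mutants. Ratio is MPC to broth microdilution MIC.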

[2] = system: Escherichia coli; test: Antibacterial activity against Escherichia coli D21 tolC deletion mutant assessed as mutant prevention concentration after 18 to 24 hrs by two-fold broth microdilution method; type: functional; method in brief: as §1
[3] = system: Pseudomonas aeruginosa; test: Antibacterial activity against Pseudomonas aeruginosa PAO1 mexAB/mexCD/mexXY/mexHI/opmH deletion mutant after 18 to 24 hrs by two-fold broth microdilution method
[4] = system: Escherichia coli; test: Antibacterial activity against wild type Escherichia coli D21 after 18 to 24 hrs by two-fold broth microdilution method; type: functional
Method in brief: (§2)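 CLSI broth microdilution in cation-adjusted Mueller Hinton (MHII) broth. Strains streaked on agar and grown overnight at 35 °C. […] Value is the MIC.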

[5] = system: Escherichia coli; test: Antibacterial activity against Escherichia coli D21 IpxC101 deletion mutant after 18 to 24 hrs by two-fold broth microdilution method; type: functional; method in brief: as §2
[6] = system: Staphylococcus aureus; test: microbe, parasite or virus in culture; settings: ATCC 29213
[7] = system: Enterococcus faecalis; test: Antibacterial activity against wild type Enterococcus faecalis ATCC 29212 after 18 to 24 hrs by two-fold broth microdilution method; type: functional
Method in brief: (§3)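 MICs were determined by CLSI broth microdilution in cation-adjusted Mueller Hinton (MHII) broth. Organisms were first streaked on agar and grown overnight at 35 °C. Compounds were dissolved in 100% DMSO and tested as 2-fold serial dilutions. A standardized inoculum was incubated with compound for 18−24 h at 35 °C. The norA strain is an otherwise isogenic S. aureus carrying a gain-of-function NorA mutation.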

[8] = system: Escherichia coli; test: Antibacterial activity against Escherichia coli D21 tolC deletion mutant after 18 to 24 hrs by two-fold broth microdilution method; type: functional; method in brief: as §2
[9] = system: Staphylococcus aureus; test: microbe, parasite or virus in culture; settings: ATCC 29213; remark: listed apart in the source
[10] = system: Pseudomonas aeruginosa; test: Antibacterial activity against wild type Pseudomonas aeruginosa PAO1 after 18 to 24 hrs by two-fold broth microdilution method; type: functional; method in brief: as §2
[11] = system: Escherichia coli; test: Antibacterial activity against Escherichia coli D21 IpxC101/tolC deletion mutant after 18 to 24 hrs by two-fold broth microdilution method; type: functional; method in brief: as §2
[12] = system: Staphylococcus epidermidis; test: Antibacterial activity against wild type Staphylococcus epidermidis ATCC 35984 after 18 to 24 hrs by two-fold broth microdilution method; type: functional; method in brief: as §3
[13] = system: Escherichia coli; test: Competitive inhibition of Escherichia coli biotin carboxylase
[14] = system: Escherichia coli; test: Antibacterial activity against moiramide-resistant Escherichia coli D21 tolC deletion mutant after 18 to 24 hrs by two-fold broth microdilution method; type: functional; method in brief: as §2
[15] = system: Escherichia coli; test: Non competitive inhibition of Escherichia coli acetyl-CoA carboxylase using acetyl-CoA as substrate in presence of ATP
[16] = system: Escherichia coli; test: Competitive inhibition of Escherichia coli acetyl-CoA carboxylase using acetyl-CoA as substrate in presence of ATP
Method in brief: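 ACC holoenzyme activity was measured with a pyruvate kinase/lactate dehydrogenase coupled assay. Mix: 0.5 mM phosphoenolpyruvate, 0.2 mM NADH, 20 mM MgCl2, 15 mM bicarbonate, 100 mM HEPES pH 8.0. ATP was fixed at 5 μM, acetyl-CoA was varied from 50 to 1000 μM, and inhibitor was used at fixed increasing concentrations. Initial velocities were fitted to a competitive equation to give Kis.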

[17] = system: Staphylococcus aureus; test: Antibacterial activity against moiramide-resistant Staphylococcus aureus ATCC 29213 after 18 to 24 hrs by two-fold broth microdilution method; type: functional; method in brief: as §2
[18] = system: Escherichia coli; test: Antibacterial activity against Escherichia coli JM109 at 1 to 100 uM after 4 hrs by UV-Vis spectrophotometry in presence of PBMN; type: functional, organism-based
Method in brief: (§4)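 E. coli JM109 was grown overnight in LB at 37 °C, then diluted into fresh LB tubes. Tubes received compound from a DMSO stock at final 1, 10, 50 or 100 μM, with or without polymyxin B nonapeptide at final 0.5, 1, 5 or 10 μg/mL. Tubes were incubated 4 h at 37 °C and growth was read as absorbance at 600 nm.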

[19] = system: Escherichia coli; test: Antibacterial activity against Escherichia coli JM109 at 1 to 100 uM after 4 hrs by UV-Vis spectrophotometry; type: functional, organism-based; method in brief: as §4
[20] = system: Staphylococcus aureus; test: Selectivity ratio of MIC for moiramide-resistant Staphylococcus aureus ATCC 29213 to MIC for Staphylococcus aureus ATCC 29213; type: functional
[21] = system: Escherichia coli; test: Selectivity ratio of MIC for moiramide-resistant Escherichia coli D21 tolC deletion mutant to MIC for Escherichia coli D21 tolC deletion mutant; type: functional
[22] = system: Escherichia coli; test: Inhibition of Escherichia coli acetyl-CoA carboxylase
Method in brief: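 Purified ACC complex was assayed by PK/LDH-coupled NADH oxidation in 100 mM HEPES pH 8.0, with 20 mM MgCl2 and 15 mM bicarbonate. One series varied ATP (0.8–56 μM) at 0.2 mM acetyl-CoA; the other varied acetyl-CoA (50–1000 μM) at 5 μM ATP. Each series was run at fixed increasing inhibitor levels. Kis and Kii came from fits to competitive or noncompetitive rate equations.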

Row | Molecule | Ratio [1] | Activity [2] [mg/L] | MIC [3] [mg/L] | MIC [4] [mg/L] | MIC [5] [mg/L] | MIC [6] [mg/L] | MIC [7] [mg/L] | MIC ([8]; Escherichia coli, D21) [mg/L] | MIC [9] [mg/L] | MIC [10] [mg/L] | MIC [11] [mg/L] | MIC [12] [mg/L] | MIC [14] [mg/L] | Kii [15] [nM] | Kis [15] [nM] | Kis [16] [nM] | MIC [17] [mg/L] | also measured
1 | CO[C@H]1/C=C/O[C@@]2(C)Oc3c(C)c(O)c4c(O)c(c(/C=N/N5CCN(C)CC5)c(O)c4c3C2=O)NC(=O)/C(C)=C\C=C\[C@H](C)[C@H](O)[C@@H](C)[C@@H](O)[C@@H](C)[C@H](OC(C)=O)[C@@H]1C [RIFAMPIN] | >8 | >64 | 31 (≈ 37.7 µM) | 31 (≈ 37.7 µM) | 0.06 (≈ 0.0729 µM) | ≤ 0.03 | 0.5 (≈ 0.608 µM) | 8 (≈ 9.72 µM) | ≤ 0.03 | 31 (≈ 37.7 µM) | 0.5 (≈ 0.608 µM) | ≤ 0.03 |  |  |  |  |  | Activity [8]: >64 mg/L
2 | GENTAMICIN |  |  |  | 0.1 | 0.12 |  | 8 |  |  | 2 | < 0.03 | 8 |  |  |  |  |  | MIC [8]: 0.24 mg/L
3 | Nc1ncc(C(=O)N(Cc2ccccc2)Cc2ccccc2)o1 | >8 | >128 |  | > 64 |  | > 64 | > 64 | 16 (≈ 52.1 µM) | > 64 | > 64 | 16 (≈ 52.1 µM) | > 64 | 8 (≈ 26 µM) | 900 | 400 |  |  | Kis [13]: 0.8 µM
4 | O=C(N[C@H](CO)[C@H](O)c1ccc([N+](=O)[O-])cc1)C(Cl)Cl [CHLORAMPHENICOL] |  |  | 2 (≈ 6.19 µM) | 8 (≈ 24.8 µM) | 4 (≈ 12.4 µM) | 8 (≈ 24.8 µM) | 8 (≈ 24.8 µM) | 1 (≈ 3.09 µM) | 8 (≈ 24.8 µM) | > 64 | 1 (≈ 3.09 µM) | 8 (≈ 24.8 µM) |  |  |  |  |  | 
5 | CC(C)[C@H](NC(=O)C[C@H](NC(=O)CCCCCCCOc1ccc(CN(Cc2ccccc2)C(=O)c2cnc(N)o2)cc1)c1ccccc1)C(=O)[C@@H]1C(=O)NC(=O)[C@H]1C | 8 | 64 |  | > 64 |  | 4 (≈ 4.96 µM) | 4 (≈ 4.96 µM) | 8 (≈ 9.91 µM) | 4 (≈ 4.96 µM) | > 64 | 4 (≈ 4.96 µM) | 1 (≈ 1.24 µM) | 16 (≈ 19.8 µM) | 9.6 | 16.9 | 5.5 | > 64 | 
6 | CC(C)[C@H](NC(=O)C[C@H](NC(=O)CCCCCCCCCCCCCCCOc1ccc(CN(Cc2ccccc2)C(=O)c2cnc(N)o2)cc1)c1ccccc1)C(=O)[C@@H]1C(=O)NC(=O)[C@H]1C |  |  |  | > 64 |  | > 64 | > 64 |  | > 64 | > 64 |  | > 64 |  | 33.7 | 28.7 | 5.2 |  | Activity [18]: Active; Activity [19]: inactive
7 | C/C=C/C=C/C(=O)N[C@@H](CC(=O)N[C@H](C(=O)[C@@H]1C(=O)NC(=O)[C@H]1C)C(C)C)c1ccccc1 | 32 | 16 | 8 (≈ 17.6 µM) | > 64 | 4 (≈ 8.82 µM) | 1 (≈ 2.2 µM) | 8 (≈ 17.6 µM) | 0.5 (≈ 1.1 µM) | 4 (≈ 8.82 µM) | > 64 | 0.5 (≈ 1.1 µM) | 0.24 (≈ 0.529 µM) | 4 (≈ 8.82 µM) |  |  | 7.9 | 8 (≈ 17.6 µM) | Ratio [20]: 8; Ratio [21]: 8; INH [22]: 5 nM
8 | NC[C@H]1O[C@H](O[C@H]2[C@H](O)[C@@H](O[C@H]3O[C@H](CO)[C@@H](O)[C@H](N)[C@H]3O)[C@H](N)C[C@@H]2N)[C@H](O)[C@@H](O)[C@@H]1O [KANAMYCIN] |  |  | 64 (≈ 132 µM) | 2 (≈ 4.13 µM) | 1 (≈ 2.06 µM) | 4 (≈ 8.26 µM) | 31 (≈ 64 µM) | 2 (≈ 4.13 µM) | 4 (≈ 8.26 µM) | 128 (≈ 264 µM) | 0.5 (≈ 1.03 µM) | > 128 | 0.5 (≈ 1.03 µM) |  |  |  | 2 (≈ 4.13 µM) | 
